Published values pooled from the literature.
Lines come from different studies, so protocols differ.
SIRT6: NAD-dependent protein deacylase sirtuin-6 (SIRT6, Homo sapiens, UniProt Q8N6T7)
ALK: ALK tyrosine kinase receptor (ALK, Homo sapiens, UniProt Q9UM73)
SCN5A: Sodium channel protein type 5 subunit alpha (SCN5A, Homo sapiens, UniProt Q14524)
CCR2: C-C chemokine receptor type 2 (CCR2, Homo sapiens, UniProt P41597)
MAPK10: Mitogen-activated protein kinase 10 (MAPK10, Homo sapiens, UniProt P53779)
SLC47A1: Multidrug and toxin extrusion protein 1 (SLC47A1, Homo sapiens, UniProt Q96FL8)
CTSB: Cathepsin B (CTSB, Homo sapiens, UniProt P07858)
FLT4: Vascular endothelial growth factor receptor 3 (FLT4, Homo sapiens, UniProt P35916)

Structure (SMILES) | target | assay | system | conditions | IC50
CCn1ncc2c1-c1cnc(N)c(c1)O[C@H](C)c1cc(F)ccc1-c1nn(C)nc1C2 | Angiopoietin-1 receptor (TEK, Homo sapiens, UniProt Q02763) | enzyme activity, inhibitor, radiometric | – | – | 280 nM
NC(=S)c1ccc(C(=O)NOCc2ccc(C(F)(F)F)cc2)cc1 | SIRT6 | enzyme activity, inhibitor, fluorescence | – | – | 2030 nM
NC(=O)c1ccc[n+]([C@@H]2O[C@H](COP(=O)([O-])OP(=O)(O)OC[C@H]3O[C@@H](n4cnc5c(N)ncnc54)[C@H](O)[C@@H]3O)[C@@H](O)[C@H]2O)c1 | Protein mono-ADP-ribosyltransferase PARP14 (PARP14, Homo sapiens, UniProt Q460N5) | enzyme activity, inhibitor | – | – | 110000 nM
Cc1cc(-c2ccncc2)n[nH]1 | ALK | enzyme activity, inhibitor, TR-FRET | – | – | 240000 nM
O=C1c2ccccc2-c2cccc3cccc1c23 | Receptor-type tyrosine-protein phosphatase C (PTPRC, Homo sapiens, UniProt P08575) | enzyme activity, inhibitor, fluorescence | – | – | > 150000 nM
CNC[C@]1(c2ccc(F)cc2F)C[C@H]1Oc1ccc(C#N)cc1-c1cc(C)[nH]n1 (racemic) | ALK | enzyme activity, inhibitor, TR-FRET | – | – | 49 nM
NC(=O)c1ccc(C(=O)NOCc2ccc(Sc3ccc(F)cc3)c(C(F)(F)F)c2)cc1 | SIRT6 | enzyme activity, inhibitor, fluorescence | – | – | 2350 nM
CCn1c(-c2nc3cc(C(=O)N4CCC[C@@H](N)C4)cc(OC)c3n2C)cc2cccnc21 | SCN5A | ion current, inhibitor | – | – | 50100 nM
CN(Cc1ccc(NC(=O)C2=Cc3cc(-c4ccc(OCCCCCO)cc4)ccc3CCC2)cc1)C1CCOCC1 | CCR2 | ligand displacement, radioligand | – | cell membranes | 326 nM
NC(=O)c1ccc(C(=O)NOCc2ccc(C(F)(F)F)c(Cl)c2)cc1 | SIRT6 | enzyme activity, inhibitor, fluorescence | – | – | 1990 nM
COc1ccc2c(Oc3ccc4c(C(=O)Nc5ccccc5N)cccc4c3)ccnc2c1 | MAPK10 | enzyme activity, inhibitor | – | – | > 500 nM
CCOC(F)(F)c1nnc2cnc(-c3cnc(OCC(F)(F)F)c(F)c3)cn12 | SCN5A | ion current, inhibitor, patch clamp | – | – | 989 nM
CSc1nc(C)c(-c2ccnc(NC3CCOCC3)c2)[nH]1 | MAPK10 | enzyme activity, inhibitor, ELISA | – | – | 2630 nM
Cc1cc(-c2cccc(F)c2)n[nH]1 | ALK | enzyme activity, inhibitor, TR-FRET | – | – | 240000 nM
C=C(C)[C@H](CC=C(C)C)Cc1c(O)cc(O)c2c1O[C@H](c1ccc(O)cc1O)CC2=O | Fatty acid synthase (FASN, Gallus gallus, UniProt P12276) | enzyme activity, inhibitor, radiometric | – | – | 6700 nM
CN(C(=O)n1cnc(-c2ccc[n+]([O-])c2)c1)C1CCCCC1 | SLC47A1 | transporter uptake, inhibitor | MDCK-II | – | > 33300 nM
NCc1cccc(C(=O)NOCc2ccc(C(F)(F)F)cc2)c1 | SIRT6 | enzyme activity, inhibitor, fluorescence | – | – | 41200 nM
Cc1cc(-c2cc(C#N)ccc2O[C@H]2C[C@H]2c2ccc(F)cc2F)n[nH]1 | ALK | enzyme activity, inhibitor, TR-FRET | – | – | 80 nM
O=C(NCCN1CCCC1)c1cc(-c2ccc(CN3CCOCC3)cc2)nc2ccc(F)cc12 | SCN5A | ion current, inhibitor, patch clamp | – | – | 16000 nM
COc1cc(NCC(=O)Nn2c(C)nc3ccc(Cl)cc3c2=O)cc(OC)c1OC | CTSB | enzyme activity, inhibitor | – | – | 70500 nM

Structure (SMILES) | target | assay | system | conditions | IC50
CNC(=O)c1cc2c(Oc3ccc(NC(=O)C4(C(=O)Nc5ccc(F)cc5)CC4)cc3)ccnc2cc1OC | FLT4 | enzyme activity, inhibitor, radiometric | – | – | 6 nM
CCS(=O)(=O)N1CC(CC#N)(n2cc(-c3ncnc4[nH]ccc34)cn2)C1 | SLC47A1 | transporter uptake, inhibitor, radiometric | – | 2 min | 76700 nM
CN1CCN(c2ccc(Nc3ncc4cc(C#N)c(=O)n(C5CCCC5)c4n3)cc2)CC1 | Serine/threonine-protein kinase D3 (PRKD3, Homo sapiens, UniProt O94806) | enzyme activity, inhibitor | – | – | 70.9 nM
Nc1ncc2c(n1)-c1c([nH]c3ccc(-c4ccc(F)cc4)cc13)CCC2 | Myosin light chain kinase family member 4 (MYLK4, Homo sapiens, UniProt Q86YV6) | enzyme activity, inhibitor, radiometric | – | – | 35 nM
Cc1cc(-c2cccc(C(F)(F)F)c2)n[nH]1 | ALK | enzyme activity, inhibitor, TR-FRET | – | – | 60000 nM
CSc1nc(C)c(-c2ccnc(N[C@H]3CC[C@H](NC(=O)C(C)(C)C)CC3)c2)[nH]1 | MAPK10 | enzyme activity, inhibitor, ELISA | – | – | 2540 nM
CCOc1ccc2c(-c3cc(C)nc(Nc4cc(OC)cc(C(F)(F)F)c4)n3)cnn2n1 | Dual specificity protein kinase CLK3 (CLK3, Homo sapiens, UniProt P49761) | enzyme activity, inhibitor | – | – | > 10000 nM
Cc1nc2ccccc2c(=O)n1NC(=O)CSc1nc2ccccc2c(=O)n1-c1ccccc1 | CTSB | enzyme activity, inhibitor | – | – | 62800 nM
NC(=O)c1ccc(C(=O)NOCc2ccc(Oc3ccccc3)cc2)cc1 | SIRT6 | enzyme activity, inhibitor, fluorescence | – | – | 1910 nM
CC(C)c1ccc(NC(=O)CCc2nc(O)c3c4c(sc3n2)CCC4)cc1 | Pantothenate kinase 1 (Homo sapiens, UniProt Q8TE04) | enzyme activity, inhibitor, ATP luminescence | – | – | 20 nM
NC(=O)c1ccc(C(=O)NOCc2ccccc2Cl)cc1 | SIRT6 | enzyme activity, inhibitor, fluorescence | – | – | 11400 nM
O=[N+]([O-])C=Cc1ccc2[nH]c3ncc(Cl)cc3c2c1 | ALK | enzyme activity, inhibitor, ELISA | – | – | 3300 nM
CN(Cc1ccc(NC(=O)C2=Cc3cc(-c4ccc(OCCCO)cc4)ccc3CCC2)cc1)C1CCOCC1 | CCR2 | ligand displacement, radioligand | – | cell membranes | 199 nM
Cc1cnc(-c2ccc(-c3ccc(NC(=O)Nc4c(F)cc(F)cc4F)cc3F)c3c2C(=O)NC3)[nH]1 | Mitogen-activated protein kinase kinase kinase kinase 1 (MAP4K1, Homo sapiens, UniProt Q92918) | enzyme activity, inhibitor | – | – | 11.5 nM
CC(=O)c1ccc2[nH]c3nc(C)ccc3c2c1 | ALK | enzyme activity, inhibitor, ELISA | – | – | > 10000 nM
Cc1ccc(C(=O)Nc2ccc(Oc3cc4cnn(C)c4cc3-c3cn[nH]c3)c(F)c2)c(=O)n1-c1ccc(F)cc1 | FLT4 | enzyme activity, inhibitor, radiometric | – | – | 23 nM
Cc1cccc(Sc2ccc(CONC(=O)c3ccc(C(N)=O)cc3)cc2C(F)(F)F)c1 | SIRT6 | enzyme activity, inhibitor, fluorescence | – | – | 1810 nM
Nc1nonc1-n1cc(C(=O)N/N=C/c2ccco2)nn1 | SIRT6 | enzyme activity, inhibitor, fluorescence | – | – | 14000 nM
NC(=O)c1ccc(C(=O)NOCc2cc(Cl)cc(Cl)c2)cc1 | SIRT6 | enzyme activity, inhibitor, fluorescence | – | – | 2970 nM
CN(Cc1ccc(NC(=O)C2=Cc3cc(-c4ccc(OCCCCCCCF)cc4)ccc3CCC2)cc1)C1CCOCC1 | C-C chemokine receptor type 5 (CCR5, Homo sapiens, UniProt P51681) | ligand displacement, radioligand | – | cell membranes | 3600 nM
